# Bioassay records from PubChem BioAssay.
# A selection: hits, their analogues and other compounds. The true share with any hit is near 2.9%.
# ABHD5 PLIN5 PPI = ABHD5-PLIN5 interaction inhibitors, primary screen, cell lysate, split luciferase complementation, luminescence. Perilipin-5 (Homo sapiens) + 1-acylglycerol-3-phosphate O-acyltransferase ABHD5 (Homo …. Split G. princeps luciferase complementation, 4 h. inhibition, % at 4 µM. hit rate 0.78% among 360,000. AID 602281, 2012;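 active = inhibition above the mean inhibition across every tested compound plus 3 SD, cut at about 22% in these data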;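 note: 0% = DMSO only wells and the 100% control is not disclosed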
# APOBEC3A inh = APOBEC3A ssDNA deaminase inhibitors, primary screen, selectivity assay for APOBEC3G inhibitor project, biochemical, FAM/TAMRA oligo cleavage fluorescence; hit rate 0.41% among 330,000; recombinant A3A, FAM/TAMRA ssDNA deamination fluorescence; inhibition, % at 20 µM;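 active = at least 40% inhibition at 20 µM here, with at most 30% in a related deaminase screen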;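 note: plate controls were A3A with DMSO for no effect and wells lacking A3A enzyme for full effect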
# PRMT1 FP inh = PRMT1 methyltransferase inhibitors, primary screen, biochemical, fluorescence polarization; Protein arginine N-methyltransferase 1 (Homo sapiens), Q99873; inhibition, % at 2.79 µM; recombinant PRMT1, activity-based probe fluorescence polarization; hit rate 1.3% among 370,000; AID 652257, 2013;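 active = inhibition above about 21% made by adding two undisclosed values, limit read from the data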
# Target sequence (Q99873 whole entry, looked up): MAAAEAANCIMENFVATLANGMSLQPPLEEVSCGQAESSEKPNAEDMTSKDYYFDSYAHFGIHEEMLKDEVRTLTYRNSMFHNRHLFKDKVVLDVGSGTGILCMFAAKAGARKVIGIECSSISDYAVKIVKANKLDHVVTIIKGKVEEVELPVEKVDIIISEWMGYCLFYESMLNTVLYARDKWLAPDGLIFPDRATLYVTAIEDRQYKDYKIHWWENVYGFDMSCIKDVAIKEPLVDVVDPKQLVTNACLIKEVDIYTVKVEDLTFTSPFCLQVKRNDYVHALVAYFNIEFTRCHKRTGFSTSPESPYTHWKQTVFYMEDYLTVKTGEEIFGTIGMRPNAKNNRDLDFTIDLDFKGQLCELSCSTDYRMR
# NS3 helicase inh = inhibitors of HCV NS3 helicase, primary screen, biochemical, Cy5 molecular beacon fluorescence. inhibition, % at 10.9 µM. Hepatitis C virus NS3 helicase. NS3 helicase DNA unwinding. AID 1800, 2009. hit rate 0.56% among 290,000;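 active = inhibition above the mean of all tested compounds plus 3 SD, set per campaign, cut at about 35% in these data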;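 note: 0% = DMSO wells and 100% = thioflavine S control wells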
#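 Measured by: Cy5 fluorescence, 0 and 60 min reads / Assay system: NS3 helicase fragment of HCV / Control set: low DMSO, high thioflavine S at 110 µM / Times: 1 h reaction at 25 °C, ATP-initiated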
# APOBEC3G inh = APOBEC3G DNA deaminase inhibitors, primary screen, biochemical, fluorescence, single-stranded DNA substrate, uHTS. recombinant A3G, ssDNA deamination FAM/TAMRA fluorescence. inhibition, % at 20 µM. hit rate 0.28% among 330,000;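 active = inhibition of at least 40% at 20 µM, with no more than 30% in the related APOBEC3A deaminase screen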;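 note: plate controls were DMSO wells with A3G for no effect and wells lacking A3G enzyme for full effect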
# core dimer inh = inhibitors of HCV core protein dimerization, primary screen, biochemical, TR-FRET, high-throughput; TR-FRET GST/Flag-core106 dimerization, 1536-well; inhibition, % at 5 µM; hit rate 0.33% among 300,000; AID 1899, 2009;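 active = inhibition above the mean of all tested compounds plus 3 SD, set per screening campaign, cut at about 45% in these data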
#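 assay system = GST-tagged and Flag-tagged HCV core protein residues 1-106 | controls = unlabelled core106 and no-GST-core106 wells | incubation = compound-protein-antibody incubation 4 h at 22.5 °C | probe or stimulus = Eu donor and XL665 acceptor anti-tag antibodies | read-out = % inhibition based on acceptor/donor emission ratio | signal = TR-FRET 671 and 617 nm emission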
# NS3 helicase cf = HCV NS3 helicase inhibitors, retest, confirmation, biochemical, Cy5 molecular beacon fluorescence, triplicate | inhibition, % at 10.9 µM | hit rate 31% among 1,600 | AID 1943, 2009 | shares compounds with NS3 helicase inh | NS3 helicase DNA unwinding;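 active = inhibition above the mean of all tested compounds plus 3 SD, cutoff set per campaign, cut at about 36% in these data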
# DNA FID counter = compounds displacing fluorescent DNA intercalator, artefact control for HCV NS3 helicase inhibitor project, biochemical, FID fluorescence, triplicate; shares compounds with NS3 helicase inh; DNA fluorescent intercalator displacement; inhibition, % at 7.9 µM; hit rate 4% among 1,600; AID 1945, 2009; in the data active = inhibition above about 37%;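 note: 0% = vehicle and 100% = reference compound; higher means more displacement of ethidium bromide from the DNA hairpin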
# * hit, by the source's call; / = no result given.
SMILES,ABHD5 PLIN5 PPI,APOBEC3A inh,PRMT1 FP inh,NS3 helicase inh,APOBEC3G inh,core dimer inh,NS3 helicase cf,DNA FID counter
COc1ccc(NC(=O)c2ccc(NC(=O)CN3CCN(c4ccccc4O)CC3)cc2)cc1,3,/,-6,/,/,/,/,/
O=C(O)/C=C\C(=O)Nc1cc(O)ccc1[N+](=O)[O-],2,5,1,4,2,-1,/,/
ClCc1csc(N/N=C/c2cccs2)n1,/,-8,/,43*,-9,18,4,16
O=C(NN=Cc1cccc(OCc2ccccc2)c1)c1cc(-c2ccc(Cl)cc2)n[nH]1,/,/,-3,/,/,/,/,/
O=C(C1=C(O)C(=O)N(CC2CCCO2)C1c1ccc(Cl)cc1Cl)c1ccco1 (stereo not drawn),-8,-7,1,68*,-9,-1,-3,-21
O=C(CSc1ccc(Br)c2cccc(Cl)c12)Nc1ccc(S(=O)(=O)Nc2nccs2)cc1,16,1,5,38*,-4,4,38*,8
O=C(OCc1cn(Cc2ccc(F)c(F)c2)nn1)N1CCOCC1,/,/,-5,/,/,/,/,/
COc1ccccc1Cn1c(=S)[nH]c2cc(C(=O)N3CCCC(C)C3)ccc2c1=O (stereo not drawn),1,/,2,/,/,/,/,/
CC1=C(C)Cc2c(OC(=O)c3ccccc3)ccc(OC(=O)c3ccccc3)c2C1,/,1,/,17,-3,-8,-11,1
COc1ccc(NC(=O)CSc2nc(N)c(NC(=O)c3ccccc3F)c(=O)[nH]2)cc1,5,-1,-9,-15,-6,1,/,/
CCOC(=O)CC(=O)CSc1nc(-c2ccc3c(c2)OCO3)cc(C(F)(F)F)c1C#N,-6,-2,/,37*,-4,-24,-2,1
CN(C(=O)c1cccc(NC(=O)Cc2ccc(NC(=O)C3CCCN(C(=O)C4CCCCC4)C3)cc2)c1)C1CCC1 (stereo not drawn),5,/,-1,/,/,/,/,/
CCc1ccc(-n2c(SCC(=O)N3Cc4ccccc4CC3C(=O)O)nnc2-c2ccncc2)cc1 (stereo not drawn),0,2,7,42*,-7,6,-26,-24
CCOC(=O)c1c(C)oc2c(F)c(F)c(F)c(F)c2c1=O,-1,3,5,42*,0,2,4,26
Nc1cc(=O)[nH]c(SCC(=O)Nc2cccc(Cl)c2)n1,2,3,2,-4,-9,-4,/,/
CCOC(=O)C1=C(C)N=c2s/c(=C/c3ccc(OCC(=O)O)cc3)c(=O)n2C1c1ccc(SC)cc1 (stereo not drawn),-8,-3,/,29,-12,/,/,/
Cc1ccc(CN2CCCCC(NC(=O)c3ccc(COc4ccccc4)cc3)C2=O)cc1 (stereo not drawn),/,/,-1,/,/,/,/,/
CC(=O)Nc1ccc(S(=O)(=O)NNC(=O)COc2ccc(Cl)cc2Cl)cc1,-4,3,-7,37*,-6,-1,11,4
Cc1cc(F)cc(-c2cc(C(=O)NCc3ccco3)[nH]n2)c1,2,/,3,/,/,/,/,/
COc1ccc(NC(=O)CN(C)C(=O)c2c(-c3c(F)cccc3Cl)noc2C)cc1,5,5,-2,/,0,2,/,/
O=C(C=Cc1ccc2c(c1)OCO2)C1CC1,-3,/,-4,/,/,/,/,/
